Test [1] has as its target T1, Neutrophil elastase (Homo sapiens) (UniProt P08246).
T1 sequence (whole entry): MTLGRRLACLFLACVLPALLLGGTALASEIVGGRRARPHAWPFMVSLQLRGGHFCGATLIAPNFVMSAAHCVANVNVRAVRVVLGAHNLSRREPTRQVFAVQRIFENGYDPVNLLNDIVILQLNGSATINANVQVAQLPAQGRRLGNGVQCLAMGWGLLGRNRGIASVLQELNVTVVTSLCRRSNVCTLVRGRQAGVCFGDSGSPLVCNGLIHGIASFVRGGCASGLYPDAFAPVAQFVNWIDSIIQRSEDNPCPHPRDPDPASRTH
Nature of the test: elastase inhibitory activity, evaluated for second order rate constant (time-dependent inhibition). The gist of the method: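 HLE-catalyzed hydrolysis of MeO-Suc-Ala-Ala-Pro-Ala-pNA was followed while enzyme inactivation was monitored for 15 min. Second-order rate constants (kobs/I, M-1 s-1) were derived from this time-dependent inactivation.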

Test [2] addresses T1, Neutrophil elastase (Homo sapiens). Put plainly: Percent inhibition in elastase-induced lung haemorrhage, when the compound is dosed orally at 30 mg/kg 30 min before challenge by HLE (Human leukocyte elastase). Details: dose 30 mg/kg. The class given is functional, organism-based. In short, it runs like this:
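Anesthetized hamsters received the compound orally 30 min before intratracheal instillation of 50 units HLE. After 3 h, hemoglobin in the lung lavage was measured spectrophotometrically. Percent inhibition of hemorrhage was calculated for the drug-treated group against the vehicle-only group.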

Molecules are shown by their SMILES.

`CCC1(CC)C(=O)N(C(=O)NCc2ccccc2)C1Oc1ccc(CC(=O)O)cc1` (configuration not stated) showed a second order rate constant kobs/[I] in test [1] of 3200 M⁻¹ s⁻¹. In test [2], the inhibition was found to be 71%.
`CCN(Cc1ccccc1)C(=O)N1C(=O)C(CC)(CC)C1Oc1ccc(C(=O)O)cc1` (configuration not stated): the second order rate constant kobs/[I] in test [1] turned out to be 2300 M⁻¹ s⁻¹. In test [2], the inhibition is 34%.
On to `CCCCNC(=O)N1C(=O)C(CC)(CC)C1Oc1ccc(C(=O)O)cc1` (configuration not stated), for which the second order rate constant kobs/[I] in test [1] worked out at 800 M⁻¹ s⁻¹. The inhibition in test [2] is 45%.
For `CCC1(CC)C(=O)N(C(=O)NCc2ccc(C)cc2)C1Oc1ccc(C(=O)O)cc1` (configuration not stated), the second order rate constant kobs/[I] in test [1] worked out at 4000 M⁻¹ s⁻¹. Further, in test [2], the inhibition came to 86%.
Taken in the same sequence, the figures for `CCC1(CC)C(=O)N(C(=O)NCc2ccc(OCc3ccccc3)cc2)C1Oc1ccc(C(=O)O)cc1` (configuration not stated) were 12000 M⁻¹ s⁻¹ and -9%.
Consider `CCC1(CC)C(=O)N(C(=O)NCCCCc2ccccc2)C1Oc1ccc(C(=O)O)cc1` (configuration not stated), for which the second order rate constant kobs/[I] in test [1] is 9200 M⁻¹ s⁻¹. Also, in test [2], the inhibition was 35%.
Taken in the same sequence, the figures for `CCC1(CC)C(=O)N(C(=O)NCc2ccc(C(C)=O)cc2)C1Oc1ccc(C(=O)O)cc1` (configuration not stated) were 5900 M⁻¹ s⁻¹ and 37%.
Taken in the same sequence, the figures for `CCC1(CC)C(=O)N(C(=O)NCc2ccc(OC)c(C)c2)C1Oc1ccc(C(=O)O)cc1` (configuration not stated) were 13100 M⁻¹ s⁻¹ and 64%.
Compound `CCC1(CC)C(=O)N(C(=O)NCc2ccc(-c3ccccc3)cc2)C1Oc1ccc(C(=O)O)cc1` (configuration not stated) gave a second order rate constant kobs/[I] in test [1] of 23200 M⁻¹ s⁻¹. Moreover, the inhibition in test [2] came out at 24%.
Taken in the same sequence, the figures for `CCc1ccc(CNC(=O)N2C(=O)C(CC)(CC)C2Oc2ccc(C(=O)O)cc2)cc1` (configuration not stated) were 8200 M⁻¹ s⁻¹ and 46%.
`CCC1(CC)C(=O)N(C(=O)NCc2ccc(F)cc2)C1Oc1ccc(C(=O)O)cc1` (configuration not stated): in test [1], the second order rate constant kobs/[I] worked out at 2300 M⁻¹ s⁻¹. The inhibition in test [2] was found to be 4%.
Taken in the same sequence, the figures for `CCC1(CC)C(=O)N(C(=O)NCc2ccc(-c3ccccc3)cc2)C1Oc1ccc(CC(=O)O)cc1` (configuration not stated) were 29000 M⁻¹ s⁻¹ and 19%.
The compound `CCC1(CC)C(=O)N(C(=O)NCc2cccc3ccccc23)C1Oc1ccc(C(=O)O)cc1` (configuration not stated) returned a second order rate constant kobs/[I] in test [1] of 8400 M⁻¹ s⁻¹.
As to `CCC1(CC)C(=O)N(C(=O)NCc2ccc(O)cc2)C1Oc1ccc(C(=O)O)cc1` (configuration not stated), the second order rate constant kobs/[I] in test [1] came out at 3000 M⁻¹ s⁻¹.
With `CCC1(CC)C(=O)N(C(=O)NCc2ccc(C)c(C)c2)C1Oc1ccc(C(=O)O)cc1` (configuration not stated), the second order rate constant kobs/[I] in test [1] is 21000 M⁻¹ s⁻¹. Moreover, the inhibition in test [2] was 52%.
`CCC1(CC)C(=O)N(C(=O)NCCCC(=O)c2ccccc2)C1Oc1ccc(C(=O)O)cc1` (configuration not stated) registered a second order rate constant kobs/[I] in test [1] of 2000 M⁻¹ s⁻¹. Besides, in test [2], the inhibition is 0%.
Consider `CCC1(CC)C(=O)N(C(=O)NCc2ccc(C)c(OC)c2)C1Oc1ccc(C(=O)O)cc1` (configuration not stated), for which the second order rate constant kobs/[I] in test [1] came to 6500 M⁻¹ s⁻¹. For the same compound, the inhibition in test [2] is 76%.
Taken in the same sequence, the figures for `CCC1(CC)C(=O)N(C(=O)NCc2ccc(OC)cc2)C1Oc1ccc(C(=O)O)cc1` (configuration not stated) were 5200 M⁻¹ s⁻¹ and 60%.
`CCC1(CC)C(=O)N(C(=O)NCCc2ccccc2)C1Oc1ccc(C(=O)O)cc1` (configuration not stated): the second order rate constant kobs/[I] in test [1] worked out at 1300 M⁻¹ s⁻¹. For the same compound, in test [2], the inhibition came out at 33%.
Taken in the same sequence, the figures for `CCC1(CC)C(=O)N(C(=O)NCCCCCCc2ccccc2)C1Oc1ccc(C(=O)O)cc1` (configuration not stated) were 5000 M⁻¹ s⁻¹ and 14%.
In the same order, the values of `CCC1(CC)C(=O)N(C(=O)NCCCc2ccccc2)C1Oc1ccc(C(=O)O)cc1` (configuration not stated) are 4500 M⁻¹ s⁻¹ and 12%.
In the same order, the values of `CCC1(CC)C(=O)N(C(=O)NCc2ccc(SC)cc2)C1Oc1ccc(C(=O)O)cc1` (configuration not stated) are 9400 M⁻¹ s⁻¹ and 28%.
On to `CCC1(CC)C(=O)N(C(=O)NCCCCCc2ccccc2)C1Oc1ccc(C(=O)O)cc1` (configuration not stated), for which, in test [1], the second order rate constant kobs/[I] came to 4800 M⁻¹ s⁻¹. Further, the inhibition in test [2] worked out at 15%.
In the case of `CCC1(CC)C(=O)N(C(=O)NCCC(=O)c2ccccc2)C1Oc1ccc(C(=O)O)cc1` (configuration not stated), the second order rate constant kobs/[I] in test [1] turned out to be 2100 M⁻¹ s⁻¹. The inhibition in test [2] turned out to be 8%.
Taken in the same sequence, the figures for `CCC1(CC)C(=O)N(C(=O)NCCCCOc2ccccc2)C1Oc1ccc(C(=O)O)cc1` (configuration not stated) were 3400 M⁻¹ s⁻¹ and 30%.
As for `CCC1(CC)C(=O)N(C(=O)NCc2ccc3c(c2)OCO3)C1Oc1ccc(C(=O)O)cc1` (configuration not stated), the second order rate constant kobs/[I] in test [1] came to 5000 M⁻¹ s⁻¹. The inhibition in test [2] was 10%.
For `CCC1(CC)C(=O)N(C(=O)NCCCC(O)c2ccccc2)C1Oc1ccc(C(=O)O)cc1` (configuration not stated), the second order rate constant kobs/[I] in test [1] was determined as 5100 M⁻¹ s⁻¹.
The compound `CCC1(CC)C(=O)N(C(=O)NCc2ccccc2N)C1Oc1ccc(C(=O)O)cc1` (configuration not stated) yielded a second order rate constant kobs/[I] in test [1] of 1200 M⁻¹ s⁻¹. The inhibition in test [2] stood at 73%.
Taken in the same sequence, the figures for `CCC1(CC)C(=O)N(C(=O)NCc2cccc(C)c2)C1Oc1ccc(C(=O)O)cc1` (configuration not stated) were 7000 M⁻¹ s⁻¹ and 47%.
In the same order, the values of `CCC1(CC)C(=O)N(C(=O)NCc2cc(C)cc(C)c2)C1Oc1ccc(C(=O)O)cc1` (configuration not stated) are 14700 M⁻¹ s⁻¹ and 69%.
Regarding `CCC1(CC)C(=O)N(C(=O)NCc2ccc(C)cc2)C1Oc1ccc(CC(=O)O)cc1` (configuration not stated), the second order rate constant kobs/[I] in test [1] stood at 4500 M⁻¹ s⁻¹. The inhibition in test [2] was 72%.
Taken in the same sequence, the figures for `CCC1(CC)C(=O)N(C(=O)NCc2ccc(Cl)cc2)C1Oc1ccc(C(=O)O)cc1` (configuration not stated) were 3400 M⁻¹ s⁻¹ and 29%.
The compound `CCC1(CC)C(=O)N(C(=O)NCc2ccccc2O)C1Oc1ccc(C(=O)O)cc1` (configuration not stated) showed a second order rate constant kobs/[I] in test [1] of 1500 M⁻¹ s⁻¹. Further, the inhibition in test [2] is -2%.
In turn, `CCC1(CC)C(=O)N(C(=O)NCc2ccccc2C)C1Oc1ccc(C(=O)O)cc1` (configuration not stated) registered a second order rate constant kobs/[I] in test [1] of 700 M⁻¹ s⁻¹. For the same compound, the inhibition in test [2] worked out at 33%.
Taken in the same sequence, the figures for `CCC1(CC)C(=O)N(C(=O)NCc2ccc(N(C)C)cc2)C1Oc1ccc(C(=O)O)cc1` (configuration not stated) were 10000 M⁻¹ s⁻¹ and 25%.
In the same order, the values of `CCC1(CC)C(=O)N(C(=O)NCC2CCCCC2)C1Oc1ccc(C(=O)O)cc1` (configuration not stated) are 1400 M⁻¹ s⁻¹ and 0%.
`CCC1(CC)C(=O)N(C(=O)NCc2ccsc2)C1Oc1ccc(C(=O)O)cc1` (configuration not stated): the second order rate constant kobs/[I] in test [1] amounted to 1300 M⁻¹ s⁻¹. In addition, the inhibition in test [2] stood at 53%.
In test [1], `CCC1(CC)C(=O)N(C(=O)NCc2ccc(C(=O)O)cc2)C1Oc1ccc(C(=O)O)cc1` (configuration not stated) registered a second order rate constant kobs/[I] of 2200 M⁻¹ s⁻¹. Further, in test [2], the inhibition was 25%.
Consider `CCC1(CC)C(=O)N(C(=O)NCc2ccc3ccccc3c2)C1Oc1ccc(C(=O)O)cc1` (configuration not stated), for which, in test [1], the second order rate constant kobs/[I] is 21300 M⁻¹ s⁻¹. In addition, the inhibition in test [2] stood at 37%.
In the same order, the values of `CCC1(CC)C(=O)N(C(=O)NCc2ccc(C)cc2C)C1Oc1ccc(C(=O)O)cc1` (configuration not stated) are 1500 M⁻¹ s⁻¹ and 45%.
Compound `CCC1(CC)C(=O)N(C(=O)NCCCOc2ccccc2)C1Oc1ccc(C(=O)O)cc1` (configuration not stated) showed a second order rate constant kobs/[I] in test [1] of 3500 M⁻¹ s⁻¹. The inhibition in test [2] was 40%.
In the same order, the values of `CCC1(CC)C(=O)N(C(=O)NCc2ccco2)C1Oc1ccc(C(=O)O)cc1` (configuration not stated) are 5200 M⁻¹ s⁻¹ and 58%.
For the compound `CCC1(CC)C(=O)N(C(=O)NCc2ccc(N)cc2)C1Oc1ccc(C(=O)O)cc1` (configuration not stated), the second order rate constant kobs/[I] in test [1] stood at 1800 M⁻¹ s⁻¹. Besides, the inhibition in test [2] was 2%.
Taken in the same sequence, the figures for `CCC1(CC)C(=O)N(C(=O)NCc2ccccc2)C1Oc1ccc(C(=O)O)cc1` (configuration not stated) were 1500 M⁻¹ s⁻¹ and 56%.
`CCCCCCCCCNC(=O)N1C(=O)C(CC)(CC)C1Oc1ccc(C(=O)O)cc1` (configuration not stated) showed a second order rate constant kobs/[I] in test [1] of 8300 M⁻¹ s⁻¹.
In test [1], `CCC1(CC)C(=O)N(C(=O)NCc2cccs2)C1Oc1ccc(C(=O)O)cc1` (configuration not stated) came in with a second order rate constant kobs/[I] of 4900 M⁻¹ s⁻¹. Also, the inhibition in test [2] was 52%.
The compound `CCC1(CC)C(=O)N(C(=O)NCc2ccc([N+](=O)[O-])cc2)C1Oc1ccc(C(=O)O)cc1` (configuration not stated) showed a second order rate constant kobs/[I] in test [1] of 5100 M⁻¹ s⁻¹. For the same compound, in test [2], the inhibition was found to be 22%.
On to `CCC1(CC)C(=O)N(C(=O)NCc2ccc(C(N)=O)cc2)C1Oc1ccc(C(=O)O)cc1` (configuration not stated), for which the second order rate constant kobs/[I] in test [1] worked out at 4300 M⁻¹ s⁻¹. The inhibition in test [2] came out at 10%.

(Values after ChEMBL document CHEMBL1126197, “Orally active beta-lactam inhibitors of human leukocyte elastase-1. Activity of 3,3-diethyl-2-azetidinones” (J Med Chem, 1992).)
